Compounds with a hit are over-represented: about 3% of the library has one in this group of screens.
Myeloid diff 2 = compounds promoting myeloid differentiation | ER-HoxA9 myeloid progenitors, lysozyme-GFP differentiation, flow cytometry | calls only at 10 µM | hit rate 1% among 360,000 | AID 624256;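 active means normalized GFP-positive differentiation at or above the plate's own cutoff, the solvent-only control mean plus 3 SD; inconclusive means no clear call, values can overlap the other calls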;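 further: cells exposed to compound for four days before flow analysis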
Exocytosis inh = lytic granule exocytosis inhibition. TALL-104 LAMP-1 surface exposure, flow cytometry; cells stimulated with thapsigargin and PMA. inhibition, % at 10 µM. hit rate 0.66% among 360,000. AID 651702;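 active means inhibition above about 55%, limit read from the data; inconclusive means no clear call, values can overlap the other calls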
Pemphigus Ab inh = inhibitors of pemphigus antibody binding to human desmoglein-3; P32926; DSG3-coupled beads, scFv-anti-DSG3-GFP binding, flow cytometry; hits give low values; binding (percent of control), % at 10 µM; hit rate 0.48% among 310,000;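 active means binding more than 3 SD below its plate's average and above zero; inconclusive means below that plate limit but binding exactly zero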;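 further: hits lower antibody fragment binding to DSG3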
SENP1 FRET inh = inhibitors of human SENP1 SUMO protease catalytic domain; recombinant SENP1 catalytic domain, CyPet-SUMO1-YPet FRET cleavage; hit rate 0.21% among 360,000; inhibition, % at 10 µM;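 active means inhibition at least 30% at 10 µM, raw YFP signal under a set limit, fluorescence ratio 0.5 to 1.5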;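 further: 0% = enzyme with DMSO and 100% = no enzyme wells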
Target sequence (Q9P0U3 419-644 limits assumed): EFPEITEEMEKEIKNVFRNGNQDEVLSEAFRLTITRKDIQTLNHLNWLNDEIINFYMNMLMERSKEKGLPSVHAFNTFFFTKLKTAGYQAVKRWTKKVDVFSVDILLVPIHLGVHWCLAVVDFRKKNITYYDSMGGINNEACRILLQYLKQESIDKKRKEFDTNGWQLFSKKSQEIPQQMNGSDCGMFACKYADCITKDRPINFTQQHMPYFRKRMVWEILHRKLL
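Test system: hSENP1 catalytic domain, recombinant; Amount: 20 pM final SENP1 enzyme; Medium: Tris pH 8 buffer plus EDTA, NaCl, BME, BSA, NP40, catalase; Schedule: 50 min enzyme reaction, room temperature, light-protected; Technique: FRET fluorescence in CFP and YFP emission channels; Controls: no-enzyme wells low, DMSO-plus-enzyme wells high control.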
H9c2 protect = myocardial damage modulation in H9c2 cells | hit rate 0.63% among 360,000 | H9c2 cardiomyocytes, H2O2 injury protection, ATPLite, 2 h | protection from H2O2 cell death, % at 20 µM | AID 588492;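 active means compounds giving at least 50% protection of heart cells from peroxide-induced death in the single-dose screen, raw or plate-pattern-corrected value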;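 further: 0% = DMSO wells with peroxide and 100% = DMSO wells without peroxide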
HNF4A DNA FP = change in binding of human HNF4 alpha to DNA; P41235; HNF4a-FITC DNA binding, fluorescence polarization, 1 h; activity change, % at 10 µM; hit rate 0.3% among 360,000; in the data active means activity change above about 30%, passing the limit was not always enough
Myeloid diff CP1 = promotes myeloid progenitor differentiation; shares compounds with Myeloid diff 2; ER-HoxA9 myeloid progenitors, GFP/Mac1 double-positive flow; calls only; hit rate 2% among 2,300;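 active means share of green or green-and-red cells above 9 and 9% in run 1 or 4 and 3% in run 2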
GFP autofluor = compound fluorescence in myeloid differentiation counter-screen | shares compounds with Myeloid diff 2 | ER-HoxA9 myeloid progenitors, no estrogen, GFP autofluorescence flow cytometry; vehicle wells 0%, positive control 100% | fluorescence response, % (concentration not given with the values) | hit rate 7.4% among 2,300;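 active means over 5% cells positive for green fluorescent reporter, or over 2% positive for both it and APC stain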;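 further: range taken on the double positive population between DMSO and positive control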
* = called active by the depositor; i = inactive; ? = inconclusive; . = no result shown; + = active, no number.

SMILES	Myeloid diff 2	Exocytosis inh	Pemphigus Ab inh	SENP1 FRET inh	H9c2 protect	HNF4A DNA FP	Myeloid diff CP1	GFP autofluor
O=C(O)C(c1ccccc1)N1C(=O)/C(=C\c2ccc(-c3ccc(Br)cc3)o2)SC1=S (centres undefined)	+	1	89	-23	-3	110	i	26*
O=C1C(=C2CCCCC2)SC(=S)N1Cc1ccco1	i	-4	96	4	14	4	.	.
N#Cc1c(N)nc(SCc2ccccn2)c(C#N)c1-c1cccs1	i	37	102	-7	-7	1	i	0
Cc1ccccc1C(=O)N/N=C1/SCC(=O)N1Cc1ccccc1	i	-1	99	3	4	1	.	.
O=C(NCCCc1ccccc1)c1ccc(CS(=O)Cc2ccccc2Cl)o1 (centres undefined)	i	0	.	0	-2	2	.	.
CCn1c(=O)c(C(=O)NCc2cccnc2)c(O)c2ccccc21	i	-3	.	-3	-3	-1	i	0
CCOCCCNC(=O)C(c1ccc(OC)cc1)N(Cc1cccs1)C(=O)c1ccccn1 (centres undefined)	i	3	.	2	24	3	.	.
CCN1CCN(c2ccc(S(=O)(=O)N3CCCCC3)cc2NC(=O)c2ccc([N+](=O)[O-])o2)CC1	i	-2	96	0	-9	1	i	0
O=C(CN(CC1CCCO1)C(=O)CNS(=O)(=O)c1ccccc1)NCc1ccco1 (centres undefined)	i	-9	106	3	2	-5	.	.
Cc1sc2ncnc(N3CCC(C(=O)N(C)CC(=O)Nc4ccc(Cl)c(C(F)(F)F)c4)CC3)c2c1C	?	14	102	-1	-15	0	.	.
COc1ccc(CNC(=O)c2cncc(Br)c2)cc1	i	8	111	0	0	-4	.	.
CCn1c(SCC(=O)NC2=NCCS2)nnc1C(C)NC(=O)c1ccc(Cl)cc1 (centres undefined)	i	4	106	8	-1	-1	.	.
CCOC(=O)C1(Cc2cccc(Cl)c2)CCCN(C(=O)c2cc(C)on2)C1 (centres undefined)	i	1	100	3	0	-4	.	.
CCOc1ccccc1OC(=O)c1ccco1	i	4	.	2	-4	2	i	1
Cc1ccccc1Nc1cc2ccccc2c(=O)[nH]1	i	1	104	-17	-36	-5	.	.
O=C(c1ccc(S(=O)(=O)N2CCCCC2)cc1)N1CCN(CCN2C(=O)c3cccc4cccc(c34)C2=O)CC1	+	2	102	2	46	-5	i	0
CCN(CC)C(=O)[C@H]1C[C@H](CC(=O)NC(C)(C)C)C(=O)N2CCc3c([nH]c4cc(-c5ccco5)ccc34)[C@]12C	+	4	99	-34	-7	9	i	0
O=C(NCc1cccnc1)NC1(C(F)(F)F)Oc2ccccc2O1	+	2	102	2	30	3	i	0
COc1ccc(Cl)cc1NC(=O)c1cc(C)no1	i	4	95	0	-2	0	.	.
O=[N+]([O-])c1cccc(C2CC(c3ccccc3)=NN2c2ccccc2)c1 (centres undefined)	i	-1	98	-2	1	-3	.	.
COc1ccccc1NC(=S)N(Cc1ccco1)Cc1cc2cc(C)cc(C)c2[nH]c1=O	i	-4	97	1	2	3	i	0
CCCCn1c(N)c(N(CCC(C)C)C(=O)c2ccc([N+](=O)[O-])s2)c(=O)[nH]c1=O	i	8	106	7	3	-1	.	.
Cc1ccc(C)c(NC(=O)CN(C)C(=O)c2ccccc2OCc2ccccc2Cl)c1	i	3	102	-2	-7	-2	.	.
CC1=NN(c2ccc(Br)cc2)C(=O)/C1=C/c1ccc(-c2ccccc2C(=O)O)o1	i	5	115	-1	4	-4	.	.
O=C(NCc1ccco1)C1CCN(C(=O)c2cc3sccc3n2Cc2ccc(F)cc2)CC1	i	-1	98	-2	-8	1	.	.
SMILES	Myeloid diff 2	Exocytosis inh	Pemphigus Ab inh	SENP1 FRET inh	H9c2 protect	HNF4A DNA FP	Myeloid diff CP1	GFP autofluor
CCN(C[C@H]1N[C@@](Cc2ccccc2)(C(=O)OC)[C@H]2C(=O)N(C)C(=O)[C@@H]12)C(=O)Nc1ccc(Cl)cc1	i	2	97	2	-2	1	.	.
C[C@H](O)[C@@H]1C(=O)N2CCc3ccc(-c4ccccc4)cc3[C@@H]2C[C@@H]1N(C)C(=S)Nc1ccc(F)cc1	i	-1	.	-6	-7	-3	i	87*
Cc1ccc(C(=O)CSc2nnc(-c3cccnc3)n2N)cc1	i	0	98	2	6	2	i	0
CC(C)COC(=O)c1ccc2c(c1O)C(=O)c1ccccc1C2=O	i	-1	93	8	-10	5	i	6.1*
Cc1cc(N2CCN(C(c3ccnc4ccccc34)c3nnnn3-c3c(C)cccc3C)CC2)c2ccccc2n1 (centres undefined)	i	0	.	-2	.	1	i	0
O=C(CN(Cc1ccccc1F)C(=O)c1csnn1)NCc1ccc2c(c1)OCO2	i	-5	99	2	4	1	.	.
Cn1c(NCc2cccnc2)nc2cc(-c3cccc(C(=O)NCCO)c3)sc2c1=O	+	1	.	-3	8	1	i	1
CSCC[C@H](NC(=O)C1CCN(S(=O)(=O)c2ccc(C)cc2)CC1)C(=O)NCc1ccco1	+	-2	.	1	4	6	i	1
CC1=CC(=O)C=C(C)C1=NOc1ccccc1[N+](=O)[O-]	.	10	.	4	-19	-1	.	.
COc1ccc2c(c1)OC[C@H]1[C@H]2N2C(=O)c3cc(Br)ccc3NC(=O)[C@@]2(C)[C@H]1c1ccccc1	i	15	98	0	-4	5	.	.
Cc1ccccc1-n1ncc2c1CC(C)(C)CC2NC(=O)CCCN1CCCC1=O (centres undefined)	i	5	104	0	4	3	.	.
Cc1ccc(NC(=O)c2cc(S(=O)(=O)N3CCOCC3)cn2C)cc1Cl	i	-4	98	2	-3	0	.	.
CC1CN(C(=S)NC2CCCC2)CC(C)O1 (centres undefined)	i	-3	99	2	2	1	.	.
CCOc1ccc(NS(=O)(=O)c2ccc(NC(=S)NC(=O)CC(C)C)cc2)cc1	i	2	109	0	-24	3	i	2
COc1ccc(CCN2CC(C(=O)NC3CCCCC3)CC2=O)cc1OC (centres undefined)	i	2	102	0	2	1	.	.

Assay outcomes (PubChem BioAssay)
